From ChEMBL document CHEMBL1144474, “Synthesis and anti-HIV-1 activity evaluation of 5-alkyl-2-alkylthio-6-(arylcarbonyl or alpha-cyanoarylmethyl)-3,4-dihydropyrimidin-4(3H)-ones as novel non-nucleoside HIV-1 reverse transcriptase inhibitors” (J Med Chem, 2007)

Experiments:
[1] = test system: Human immunodeficiency virus 1; assay: Antiviral activity against wild type HIV1 3B in MT4 cells after 4 days by MTT method; type: functional, organism-based; settings: Human immunodeficiency virus 1, 3B, MT4, 96 h
How it was run: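 MT-4 cells at 1 × 10⁵ cells/mL infected with HIV-1 IIIB (titrated as CCID₅₀) at MOI 0.02, then plated right away into serial compound dilutions (DMSO stocks, 50 mM or higher). After 4 days at 37 °C, viable cells were counted by MTT. IC₅₀ is the concentration giving 50% protection from viral cytopathogenicity.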

[2] = Cytotoxicity against MT4 cells after 4 days by MTT method; type: cell-based; settings: human
How it was run: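 Uninfected MT-4 cells were run in parallel with the infected cultures across a range of compound concentrations (DMSO stocks, 50 mM or higher). After 4 days at 37 °C, viability was read by MTT. CC₅₀ is the concentration that cuts normal cell viability by 50%.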

[3] = Selectivity index, CC50 for MT4 cells/IC50 for HIV1 3B; type: functional
How it was run: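 Ratio of CC₅₀ in uninfected MT-4 cells to IC₅₀ against HIV-1 IIIB cytopathogenicity in MT-4 cells. Both values come from the 4-day, 37 °C MTT read-out, run in parallel.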

Row | SMILES | IC50 [1] [µM] | CC50 at 96 h [2] [µM] | Ratio CC50/IC50 [3]
1 | CCc1c(C(=O)c2cccc3ccccc23)nc(SCc2ccccc2)[nH]c1=O | > 312 | > 312 | 
2 | O=C(c1cc(=O)[nH]c(SC2CCCC2)n1)c1cccc2ccccc12 | > 21 | 21 | <1
3 | CCSc1nc(C(=O)c2cccc3ccccc23)c(CC)c(=O)[nH]1 | 27.8 | 197 | 7
4 | C#CCSc1nc(C(C#N)c2cccc3ccccc23)c(CC)c(=O)[nH]1 (centres undefined) | 4.85 | 48 | 10
5 | CCc1c(C(=O)c2ccc3ccccc3c2)nc(SCc2ccccc2)[nH]c1=O | ≥ 60.8 | 157 | <=3
6 | Cc1c(C(=O)c2ccccc2)nc(SC(C)C)[nH]c1=O | 2.05 | 263 | 128
7 | Cc1c(C(C#N)c2cccc3ccccc23)nc(SCC(=O)c2ccc(Cl)cc2)[nH]c1=O (centres undefined) | 4.71 | 148 | 32
8 | CCc1c(C(C#N)c2cccc3ccccc23)nc(SCc2ccc([N+](=O)[O-])cc2)[nH]c1=O (centres undefined) | 1.25 | 24.5 | 20
9 | C#CCSc1nc(C(C#N)c2cccc3ccccc23)c(C)c(=O)[nH]1 (centres undefined) | 2.7 | 46.1 | 17
10 | C#CCSc1nc(C(=O)c2cccc3ccccc23)c(C)c(=O)[nH]1 | > 124 | 124 | <1
11 | COc1ccc(CSc2nc(C(C#N)c3c(Cl)cccc3Cl)c(C(C)C)c(=O)[nH]2)cc1 (centres undefined) | > 23.5 | 23.5 | <1
12 | Cc1c(C(C#N)c2cccc3ccccc23)nc(SC2CCCC2)[nH]c1=O (centres undefined) | 0.8 | 49.4 | 61
13 | Cc1c(Sc2ccccc2)n(COCCO)c(=O)[nH]c1=O [HEPT] |  |  | 80
14 | CCSc1nc(C(=O)c2cccc3ccccc23)cc(=O)[nH]1 | 37.6 | 242 | 6
15 | COc1ccc(CSc2nc(C(C#N)c3cccc4ccccc34)c(C(C)C)c(=O)[nH]2)cc1 (centres undefined) | > 2.09 | 2.09 | <1
16 | CC(C)c1c(C(C#N)c2cccc3ccccc23)nc(SC2CCCC2)[nH]c1=O (centres undefined) | 1.34 | 7.32 | 5
17 | Cc1c(C(C#N)c2ccccc2)nc(SCC(=O)c2ccccc2)[nH]c1=O (centres undefined) | 7.28 | 53.8 | 7
18 | CCc1c(C(C#N)c2cccc3ccccc23)nc(SC2CCCC2)[nH]c1=O (centres undefined) | 0.18 | 51.9 | 293
19 | Cc1ccnc2c1NC(=O)c1cccnc1N2C1CC1 [NEVIRAPINE] | 0.25 | > 200 | >800
